The EternaBench riboswitch data

Tested on: MS2 coat protein
Assay: apparent Kd, MS2 coat protein; higher = weaker binding; RNA-MaP array
Method in brief: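 Designs measured on fewer than 10 clusters were excluded from the data. The rest were RNAs transcribed from sequenced DNA templates on an Illumina sequencing chip and incubated at room temperature, with or without input ligand, with fluorescently labeled MS2 coat protein at 1.5 nM to 3 μM for 0.8–1.5 h at the lowest to 10–20 min at the highest concentrations. Apparent Kd is the median of the per-cluster binding-curve fits.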

[1] = designed as: ON switch for flavin mononucleotide, no ligand
[2] = ligand present: flavin mononucleotide, designed as: ON switch for flavin mononucleotide
[3] = designed as: OFF switch for flavin mononucleotide, no ligand
[4] = ligand present: flavin mononucleotide, designed as: OFF switch for flavin mononucleotide
[5] = designed as: OFF switch for theophylline, no ligand
[6] = ligand present: theophylline, designed as: OFF switch for theophylline

Sequence | apparent Kd [1] [nM] | apparent Kd [2] [nM] | apparent Kd [3] [nM] | apparent Kd [4] [nM] | further results
UAAACAUGAGGAUCACCCAUGUAUUGGAGUAACCGCAAGAGGAGAAGGACCGGAGUGAGAUUAUGGUAGGAUAUCCCAACUACA | 17.6 | 12.1 |  |  | 
AGUCGUUAACGGCGCAACACAUGAGGAUCACCCAUGUGCUAUGAGGAUAUCCGGGUGUACAAGCCGGAGAAGGCAUCGUUCUUU | 10.6 | 9.55 |  |  | 
GCAUUAGAGGACACAUGAGGAUCACCCAUGUGCAUCAUCAGAUAGGAUAUCUUAACAGAAAUUUGAGAGAAGGAUCGUGUUCGG |  |  | 7.84 | 7.53 | 
CGGUGUGCAGAGGAUAUCGGCGUUUUCUCACAUCGAGAAGGCUGCACAUGAGGAUCACCCAUGUAUCUUUAGGA |  |  | 58.6 | 189 | 
AGUUGUGGAAAGAAGGCGUGACGAGGUAAAUAUCCAACAUGAGGAUCACCCAUGUUUCUUGCCUACGAGGAUAUUUGUGCUAUC | 14 | 12.2 |  |  | 
CCUCACGGACUCUCCACAUGAGGAUCACCCAUGUAAGCCGCGAAGGAUAUGAACGUCUCUCCGGGUCAGAAGGUCGCCGGUCCU |  |  | 8.78 | 9.71 | 
GAAACAUUAGAAGGAUAUGAUACGAACACCGGGUACAUGAGGAUCACCCAUGUUCAGAAAUAAUAUCAGAAGGUCAGCAACAAA | 985 | 418 |  |  | 
UACAAACCGUUAGAUGGGACAUGAGGAUCACCCAUGUAUAACAGAAGGUCAAAUUGAAACAUUCAGAAGGAUAUGUCAUACAAA |  |  | 85.3 | 59.5 | 
UUUAGGUCAGAGAAGGGCCAUUCUACAUACUCGGCAGGAUAUCUAUUACCUGACAUGAGGAUCACCCAUGUGGUGAACCGACCA | 199 | 311 |  |  | 
GUGCACCGUGAGAAGGCAUAGCACGUGUCGCUGACAUGAGGAUCACCCAUGUGUUGUAAAGUGCAUGAGGAUAUCAGCCAUAGG | 42.3 | 10.4 |  |  | 
CGUAUGUGAGGAUAUCCGAAACUAUUUACCAAAUUAUAAGUGGAGAAGGCACAUGAGGAUCACCCAUGUGAUGG |  |  | 11.5 | 24.6 | 
UUAGAGAGAGGAUAUACAGAGUAUCAACUCGGCGGACAAGAACAUGAGGAUCACCCAUGUAGAAGGCUCUCAGA |  |  | 18.6 | 67.1 | 
UGGACUUCAGGAUAUACAUGAGGAUCACCCAUGUAUACGUGUAUGAUCCCAGAAACAAGUAGAAGGGAAAGCCG |  |  | 5.71 | 5.65 | 
ACAAAAUAGCUAGGAUAUCGUACGAAUUGACAUUUUUAGCAAACAUGAGGAUCACCCAUGUCCUACGAGAAGGAGCUUAUGAAG |  |  | 14.3 | 7.55 | 
GCGACUUUUACCGAGGAUAUGUCGUGACACACAUGAGGAUCACCCAUGUUUCUAAGUCCUGGAAUACAGAAGGCGGUAUUAAUACA | 7.53 | 5.42 |  |  | 
UGUAACGAAGGAUAUACAAGAAGACAAGUGCGGCAGUACGUACAUGAGGAUCACCCAUGUAGAAGGUCGAAGGC |  |  | 7.03 | 7.66 | 
AUUAACUCAGCAGGAUAUCUCAGCGGACGUUGCAGAGAAGGGCUAUGCCUAUGUAGGCAACUCACAUGAGGAUCACCCAUGUAA | 38.8 | 19.1 |  |  | 
GAAGAAAAGUGAGGAUAUGGCAACCAGAUGACGCAAACAAUAAAACAUGAGGAUCACCCAUGUACCCAGAAGGCACCAAACAAA | 15.2 | 9.48 |  |  | 
GCAACCCUGCAGAAGGGCGGGUGUACAUGAGGAUCACCCAUGUUAUCAGCAAAGUAGCUGGAUACGCAGGAUAUGCAGUCGAGU | 164 | 29.6 |  |  | 
GGUCGUCUAGUUAGGAUAUCAUUAUUAGAUUAAAUUGAGAAGGAACAUGAGGAUCACCCAUGUCGACAACUAUC |  |  | 7.13 | 8.12 | 
GCACUAGAGCAAGGAUAUAUAUCGGAAUCUACAUGAGGAUCACCCAUGUGUGUGACUUCUCGCAGAUAGAAGGUGCUCGCUGAC |  |  | 433 | 206 | 
GUGAUCAUCCGAGGAUAUUUUUCAUAGGCAUAAGGGGACAUGAGGAUCACCCAUGUAAACACCAUAAAGAAGGCGGGGCAGACC |  |  | 20 | 15.3 | 
GUUCCCAUAUCAGGAUAUAUUUCACAUGAGGAUCACCCAUGUUACCCGUGAAGUCGACUCUAUGUAUAGAAGGGAUGAUGGGCC |  |  | 55.4 | 43.7 | 
UCUAACAUGAGGAUCACCCAUGUGGGUUAUCGAGGACCGGUACGGCCGCCACUCGACCAGUAUAACUGGCUAGAACGUAUUUGAU |  |  |  |  | apparent Kd (designed as: ON switch for tryptophan, no ligand): 34 nM; apparent Kd (ligand present: tryptophan, designed as: ON switch for tryptophan): 26.6 nM
GACCCUACGGAGAAGGCACCUACAUGAGGAUCACCCAUGUUUGAUCGUUUGCCGGACGGCUUACGUGAGGAUAUCCAGGUACAG | 14.8 | 7.2 |  |  | 
UGGGAACAUGAGGAUCACCCAUGUGAGGAUAUCCACCGAUUUCACACGAUAGGCACAAGGAGAAGGCACACCUA |  |  | 33.9 | 36.2 | 
UUCUACUAGUGACACUACUAGACAUGAGGAUCACCCAUGUCAGAGGAUAUGGAAAGACAUUAUUACCAGAAGGCUGCCAAGGUA | 15.6 | 15 |  |  | 

Sequence | apparent Kd [1] [nM] | apparent Kd [2] [nM] | apparent Kd [3] [nM] | apparent Kd [4] [nM] | further results
AUCGAUUUUAUAGGAUAUCGCACAUGAGGAUCACCCAUGUGCCCGACAGACUUAAAGCUCAAUCGCGAGAAGGAUAGAACAGGG |  |  | 8.63 | 8.02 | 
GGCCUUGUUGUUAUAGGACAUGAGGAUCACCCAUGUAUAUGUAAGGAUAUGAAUCGUAAGACGCAUCAGAAGGUACAGUACUGG |  |  | 122 | 55.8 | 
ACACAUGAGGAUCACCCAUGUCGACGUUAGGCUCGUCGCGGCAGAAGGUGUGGCAUGGACACCCACAAGGAUAUGCAUGGGACU | 174 | 119 |  |  | 
CCCGACGAGCCUGAGAUUAAGUAAGCGGAUACCAGAGAUAGGUAGCUCCCUUGGCAGCCGUGGACAUGAGGAUCACCCAUGUCAC |  |  |  |  | apparent Kd [5]: 11.1 nM; apparent Kd [6]: 11.2 nM
GGGAAACAUGAGGAUCACCCAUGUAAGGAUAUAGAAGAUUCAACAUUCAAGAAUGAGACUAGAAGGUACAGAUC |  |  | 20.2 | 17.9 | 
CCUGAGGUUAUAGGAUAUAGGCUAGAGAGGUACGAUUCUUUAUGAACAUGAGGAUCACCCAUGUCCUAGAAGGAUACUUAGUAG | 58.1 | 112 |  |  | 
GGACUAUCAGGAUAUACAUGAGGAUCACCCAUGUACUUUAGGUAAUGGGACUACACCGGUAGAAGGGAUUAAAG |  |  | 116 | 84.8 | 
CACGAACAUGAGGAUCACCCAUGUCAGGAUAUCGUGCUAAUCCCAUAAUCGGCGCGCACGAGAAGGGACCAGGG |  |  | 12.7 | 19.6 | 
GGUUUGAACAAGAAGGUGAGUCACGAGACCCUGGGAUCUCGGGACAUGAGGAUCACCCAUGUCGUCAAGGAUAUUGUGGUGUUU | 769 | 191 |  |  | 
GUAUGGGCGUAACAUGAGGAUCACCCAUGUCCGAAUGCGAUGAGAAGGCCACAUAGUUGGCUGAUGGAGGAUAUCAAAGUAUAU |  |  | 97.9 | 70.8 | 
CAGCCGGCCUAGAAGGUCGAAAUCCAAAUCGUCGAAGGAUAUAGGUCCAGAAAACAAUUACAUGAGGAUCACCCAUGUAUCCUG | 21.5 | 14.2 |  |  | 
AUUAGCAAGUCAUAGGAUAUGAAGCCACUUACAUGAGGAUCACCCAUGUAAUUCCGGGUCCCGCCUCAGAAGGAUGACGUAAUAGG | 17.1 | 7.12 |  |  | 
UGAUUGAGCGGAGGAUAUCUUAAUGAGCACGUAAGAGAAGGCCGGUGGCUCCUAUAUGCAGCGCACAUGAGGAUCACCCAUGUC |  |  | 170 | 91.6 | 
GCGGGAGCACAGAAGGCGGAACUAAAGCAAUUACCAAUAGUUAACAUGAGGAUCACCCAUGUGCCCGAGGAUAUGUCGAAAGUG | 53.2 | 10.6 |  |  | 
GUUUACAAUGUCAGGAUAUCACAGCGUACAAAUGUUGAGAAGGGACAUGAGGAUCACCCAUGUACACACCUCUU |  |  | 8.04 | 9.29 | 
ACUCGGGGUUGAGGAUAUUCGACUCGAUCUCCACAUGAGGAUCACCCAUGUCAGGACUGACCGGUGAAGAAGGCAACCGUACAU | 16.2 | 5.67 |  |  | 
CGCCUACAUGAGGAUCACCCAUGUGAUGUUACGGUAGGAUAUAGAGCUGAGCCACUCUGCCUAGAAGGACCUAUAC | 68.8 | 37.3 |  |  | 
GACAAUAAUUCAACAAUCAAAAUAGUGGGACGAGGACCGGUACGGCCGCCACUCGCUGAAGCACAUGAGGAUCACCCAUGUCUAA |  |  |  |  | apparent Kd (designed as: OFF switch for tryptophan, no ligand): 17.2 nM; apparent Kd (ligand present: tryptophan, designed as: OFF switch for tryptophan): 17.8 nM
CCUCGAUUUUGAUACCGAUAUGUCUUUGAUACCAGCGCCAUAGUACGCCCUUGGCAGCAAGAAACAUGAGGAUCACCCAUGUUAA |  |  |  |  | apparent Kd [5]: 16.7 nM; apparent Kd [6]: 49.8 nM
GCGCGCGGUGGCGGUCAACAUGAGGAUCACCCAUGUGUGAACAGAAGGCGCGUAUGCUACCAUGGCGAGGAUAUGUUGGGUCAG |  |  | 5.95 | 5.99 | 
CACAUUCCUUAGAAGGCUACGAAUUUAGCGCGUAGAGGAUAUAAGGGAUACAUGAGGAUCACCCAUGUGAUAUAUCUUCUGAAA |  |  | 20.8 | 24.1 | 
AUACGUGCAGGAUAUUAUUCGAGCCACAUGAGGAUCACCCAUGUUAAUUCUUCAUGUAUCUAAGAAGGGCAGUGAA |  |  | 9.07 | 9.67 | 
CAGUGAGCCAAGAAGGUUGCUGACGAUAGUGGCAAAGGAUAUUGAGGGCGCAAUCAUUUACAUGAGGAUCACCCAUGUUCUUAC | 35.4 | 17.5 |  |  | 
CAAGGGAAAGUCAGGAUAUGCACAACCGACCGUUUGCAGAAGGGACAUGAGGAUCACCCAUGUGUGGAACUGUU |  |  | 9.02 | 21.4 | 
UAUUUGGCGCUAGGAUAUAAAGGAACUAUUUAAUUAGAAGGAGCACGGGAACCUGAGGUACAUGAGGAUCACCCAUGUCUGAUA | 17.6 | 19.1 |  |  | 
AACAUGAGGAUCACCCAUGUUCUGCAAUAAAGUGUAUCAUAUAAGGAUAUCAGACUAAUACGAACUGAGAAGGUAUUCCUACAC | 5.3 | 4.39 |  |  | 
AAGGGCGCAGUAGGAUAUCAAUGUUUGACGGCGUGAGAAGGACUGCCCUAUUUUCAGACAUGAGGAUCACCCAUGUGCGUAAGA | 9.4 | 6.41 |  |  | 
